The text below walks through data of ChEMBL document CHEMBL2390920, “8-Benzamidochromen-4-one-2-carboxylic acids: potent and selective agonists for the orphan G protein-coupled receptor GPR35” (J Med Chem, 2013).

The target in assay [1] is G protein-coupled receptor GPR35 (Rattus norvegicus) (UniProt Q33BM1). In words: Agonist activity at rat GPR35 expressed in CHO cells assessed as induction of beta-arrestin recruitment at 10 uM after 90 mins by beta-galactosidase reporter gene assay. It counts as cell-based. In a few lines: (§1)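 Rat GPR35 expressed by transfecting a parental CHO β-arrestin-EA line; cells seeded at 20000/well the day before. Compounds (final DMSO ≤1%) were incubated 90 min, followed by detection reagent and a luminescence read after 60 min.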
Chain of G protein-coupled receptor GPR35 (Rattus norvegicus) (Q33BM1 as listed by the source): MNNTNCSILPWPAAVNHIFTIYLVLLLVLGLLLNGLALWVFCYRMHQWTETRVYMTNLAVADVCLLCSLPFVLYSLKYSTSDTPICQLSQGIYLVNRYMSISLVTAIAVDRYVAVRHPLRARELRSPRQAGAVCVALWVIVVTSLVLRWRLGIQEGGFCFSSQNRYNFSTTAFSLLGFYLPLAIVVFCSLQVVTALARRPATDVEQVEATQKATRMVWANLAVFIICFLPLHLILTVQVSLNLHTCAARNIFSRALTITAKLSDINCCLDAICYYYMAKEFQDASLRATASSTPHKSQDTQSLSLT

The target in assay [2] is T1, G-protein coupled receptor 55 (Homo sapiens, UniProt Q9Y2T6). The assay can be described thus: Agonist activity at human GPR55 expressed in CHO cells assessed as induction of beta-arrestin recruitment at 10 uM after 90 mins by beta-galactosidase reporter gene assay relative to lysophosphotidylinositol. The class given is functional, cell-based. In a few lines: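 Human GPR55 PathHunter CHO cells, 20000 cells/well seeded the day before, received test compound at 10 µM (final DMSO ≤1%) for 90 min. Detection reagent was then added and luminescence read after 60 min. Signal was normalized to that of 1 µM LPI.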
T1 sequence (Q9Y2T6 whole entry): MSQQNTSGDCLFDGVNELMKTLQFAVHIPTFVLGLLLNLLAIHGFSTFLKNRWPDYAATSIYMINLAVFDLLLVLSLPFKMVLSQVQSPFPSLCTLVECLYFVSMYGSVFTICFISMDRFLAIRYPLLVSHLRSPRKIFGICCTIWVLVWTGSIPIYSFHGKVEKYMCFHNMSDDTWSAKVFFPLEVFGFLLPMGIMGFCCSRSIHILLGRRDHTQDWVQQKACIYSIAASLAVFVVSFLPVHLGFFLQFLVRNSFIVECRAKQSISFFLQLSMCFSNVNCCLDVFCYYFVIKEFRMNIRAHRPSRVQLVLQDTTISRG

Assay [3] has as its target G-protein coupled receptor 35 (Mus musculus) (UniProt Q9ES90). The assay can be described thus: Agonist activity at mouse GPR35 expressed in CHO cells assessed as induction of beta-arrestin recruitment at 10 uM after 90 mins by beta-galactosidase reporter gene assay. The class given is cell-based. In a few lines:
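Mouse GPR35 introduced by transfection into a CHO β-arrestin-EA line; 20000 cells/well plated the day prior. After 90 min of compound exposure (final DMSO ≤1%), detection reagent was added and luminescence read after 60 min.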

Assay [4] concerns the target T2, G-protein coupled receptor 35 (Homo sapiens, UniProt Q9HC97). In words: Agonist activity at human GPR35 expressed in CHO cells assessed as induction of beta-arrestin recruitment after 90 mins by beta-galactosidase reporter gene assay. It counts as cell-based. In a few lines: (§2)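 PathHunter enzyme-fragment complementation in CHO cells stably expressing β-arrestin-EA and tagged human GPR35, seeded at 20000 cells/well the day before. DMSO dilutions were further diluted 1:10 (final DMSO ≤1%). Cells were incubated 90 min, then detection reagent was added and luminescence read after 60 min.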

Assay [5] addresses T2, G-protein coupled receptor 35. The assay can be described thus: Agonist activity at human GPR35 expressed in CHO cells assessed as induction of beta-arrestin recruitment at 10 uM after 90 mins by beta-galactosidase reporter gene assay relative to zaprinast. It counts as cell-based. In a few lines: as §2
The target in assay [6] is T1, G-protein coupled receptor 55. In words: Antagonist activity at human GPR55 expressed in CHO cells assessed as inhibition of lysophosphotidylinositol-induced beta-arrestin recruitment at 10 uM preincubated for 30 mins followed by lysophosphotidylinositol induction by beta-galactosidase reporter gene assay relative to control. The class given is functional, cell-based. In a few lines: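 Human GPR55 PathHunter CHO cells were preincubated 30 min with compound, then stimulated with LPI (final 1 µM). After 90 min, detection reagent was added and luminescence read 60 min later. Screening was at 10 µM; full concentration-inhibition curves were run for selected compounds to give IC50.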

In assay [7] the target is T2, G-protein coupled receptor 35. In words: Agonist activity at human GPR35b expressed in CHO cells assessed as induction of beta-arrestin recruitment at 10 uM after 90 mins by beta-galactosidase reporter gene assay relative to zaprinast. The class given is cell-based. In a few lines:
(§3)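 CHO β-arrestin-EA parental line transfected with human GPR35b, seeded at 20000 cells/well the day before. Compounds in DMSO were diluted 1:10 in medium or PBS (final DMSO ≤1%). After 90 min of incubation, detection reagent was added and luminescence measured 60 min later. Screening was at 10 µM.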

The target is the same in assay [8]. In words: Agonist activity at human GPR35b expressed in CHO cells assessed as induction of beta-arrestin recruitment after 90 mins by beta-galactosidase reporter gene assay. It counts as cell-based. In a few lines:
as §3

In assay [9] the target is G protein-coupled receptor GPR35 (Rattus norvegicus) (UniProt Q33BM1). In words: Agonist activity at rat GPR35 expressed in CHO cells assessed as induction of beta-arrestin recruitment at 10 uM after 90 mins by beta-galactosidase reporter gene assay relative to zaprinast. It counts as cell-based. In a few lines: as §1
The target of assay [10] is G protein-coupled receptor GPR35 (Rattus norvegicus, UniProt Q33BM1). In words: Agonist activity at rat GPR35 expressed in CHO cells assessed as induction of beta-arrestin recruitment after 90 mins by beta-galactosidase reporter gene assay. The class given is cell-based. In a few lines: as §1
Chain of G protein-coupled receptor GPR35 (Q33BM1 whole entry): as the sequence (Q33BM1 as listed by the source) above

Chain of G-protein coupled receptor 35 (Mus musculus) (Q9ES90 whole entry): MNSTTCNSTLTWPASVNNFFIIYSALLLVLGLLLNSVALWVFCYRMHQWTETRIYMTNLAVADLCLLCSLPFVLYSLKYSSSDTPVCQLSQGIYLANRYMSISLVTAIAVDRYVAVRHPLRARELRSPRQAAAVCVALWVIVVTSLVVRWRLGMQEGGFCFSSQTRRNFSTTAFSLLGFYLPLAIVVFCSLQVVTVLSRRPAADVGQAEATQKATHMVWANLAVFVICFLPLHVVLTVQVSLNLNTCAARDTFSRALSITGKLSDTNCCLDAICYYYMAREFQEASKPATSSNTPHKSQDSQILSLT
T2 sequence (Q9HC97 whole entry, the tested form may be a part): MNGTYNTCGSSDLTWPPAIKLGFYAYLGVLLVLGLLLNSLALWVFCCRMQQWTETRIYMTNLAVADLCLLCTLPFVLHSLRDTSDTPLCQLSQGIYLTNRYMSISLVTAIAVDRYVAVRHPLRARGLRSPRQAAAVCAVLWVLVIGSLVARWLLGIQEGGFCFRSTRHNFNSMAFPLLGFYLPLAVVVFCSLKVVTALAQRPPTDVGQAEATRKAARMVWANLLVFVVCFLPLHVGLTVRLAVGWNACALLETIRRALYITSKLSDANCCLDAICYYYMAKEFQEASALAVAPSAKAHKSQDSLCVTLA

With `O=C(O)c1cc(=O)c2cccc([N+](=O)[O-])c2o1`, the Activity in assay [1] is 38%; in assay [2], -6%; in assay [3], 4%. The EC50 in assay [4] stood at 46300 nM. Moreover, the Emax in assay [5] stood at 101%. Besides, the inhibition in assay [6] amounted to 32%.
In the case of `COc1ccc(C(=O)Nc2cc(F)cc3c(=O)cc(C(=O)O)oc23)cc1`, the figures for the Emax in [7], in assay [5] and in assay [9] were 113%, 123% and 78%, respectively. For the same molecule, the Activity in assay [2] amounted to 7%; in assay [3], 30%. Besides, the EC50 in assay [8] is 143 nM; in assay [4], 112 nM; in assay [10], 1760 nM. For the same molecule, the inhibition in assay [6] worked out at 34%.
On to `O=C(Cc1ccccc1)Nc1cccc2c(=O)cc(C(=O)O)oc12`, for which the Activity was 47% in assay [1], -11% in [2] and 19% in [3]. For the same molecule, in assay [4], the EC50 turned out to be 8960 nM. For the same molecule, the Emax in [5] came to 107%. In addition, the inhibition in assay [6] worked out at 26%.
Consider `O=C(Nc1cc(Br)cc2c(=O)cc(C(=O)O)oc12)c1ccc(Cl)c(Cl)c1`, for which the maximal effect (Emax) turned out to be 109% in assay [7], 110% in assay [5] and 62% in assay [9]. The Activity in [2] amounted to 16%; in assay [3], 29%. Also, the EC50 in [8] came to 27.2 nM; in assay [4] it was 15.4 nM; in assay [10], 3250 nM. In addition, in assay [6], the inhibition was found to be 47%.
For `O=C(O)c1cc(=O)c2cc(F)cc(NC(=O)c3cccc(Cl)c3Cl)c2o1`, the Emax stood at 104% in assay [7], 106% in assay [5] and 82% in assay [9]. For the same molecule, in assay [2], the Activity is 5%. In addition, the EC50 was determined as 873 nM in [8], 382 nM in [4] and 3130 nM in assay [10]. In assay [6], the inhibition was 40%.
Turning to `COC(=O)CC(=O)Nc1cccc2c(=O)cc(C(=O)O)oc12`, the Activity in assay [2] is -4%; in assay [3], 15%. Moreover, the results for the EC50 in [4] and in [10] were 20200 nM and 6650 nM, respectively. In addition, the Emax in assay [5] was determined as 87%; in assay [9], 89%. In addition, the inhibition in assay [6] was 31%.
In the case of `Cc1cccc(C(=O)Nc2cccc3c(=O)cc(C(=O)O)oc23)c1`, the Activity in [2] was 10%; in [3] it was 18%. Moreover, the EC50 in assay [4] was 5440 nM; in [10] it was 2750 nM. The results for the Emax in [5] and in [9] were 70% and 71%, respectively. The inhibition in [6] was determined as 25%.
`CCOc1ccc(C(=O)Nc2cc(Br)cc3c(=O)cc(C(=O)O)oc23)cc1`: the Activity in assay [2] was -1%; in assay [3], 36%. Besides, the EC50 in assay [4] came to 634 nM; in assay [10], 1360 nM. In addition, the Emax amounted to 99% in assay [5] and 74% in [9]. The inhibition in assay [6] was found to be 39%.
Turning to `O=C(Nc1cccc2c(=O)cc(C(=O)O)oc12)c1cccc([N+](=O)[O-])c1`, the Activity was found to be 32% in [1], 12% in assay [2] and 26% in assay [3]. Besides, the EC50 in assay [4] turned out to be 6970 nM. Besides, the Emax in [5] came to 112%. Also, the inhibition in [6] stood at 20%.
With `N#Cc1ccc(C(=O)Nc2cc(Br)cc3c(=O)cc(C(=O)O)oc23)cc1`, the Activity in [2] came to 0%; in [3], 41%. The results for the EC50 in assay [4] and in [10] were 399 nM and 2260 nM, respectively. Besides, the values for the Emax in assay [5] and in [9] were 108% and 99%, respectively. For the same molecule, the inhibition in assay [6] came out at 38%.
Turning to `COc1ccc(C(=O)Nc2cc(Cl)cc3c(=O)cc(C(=O)O)oc23)cc1`, the figures for the Emax in [7], in assay [5] and in [9] were 125%, 110% and 86%, respectively. Moreover, the Activity in [2] was -2%; in assay [3], 34%. The EC50 in assay [8] is 28.6 nM; in assay [4], 16.8 nM; in assay [10] it was 1830 nM. In assay [6], the inhibition turned out to be 47%.
On to `O=C(Nc1cc(Br)cc2c(=O)cc(C(=O)O)oc12)c1ccccc1`, for which the Activity amounted to 23% in assay [2] and 40% in assay [3]. For the same molecule, the EC50 in assay [4] is 303 nM; in assay [10], 2750 nM. Moreover, the figures for the Emax in [5] and in [9] were 110% and 75%, respectively. For the same molecule, in assay [6], the inhibition came to 21%.
In the case of `Cc1ccc(C(=O)Nc2cccc3c(=O)cc(C(=O)O)oc23)cc1`, the figures for the Activity in [1], in assay [2] and in assay [3] were 43%, 6% and 43%, respectively. For the same molecule, the EC50 in [4] was 1380 nM. For the same molecule, in assay [5], the Emax was determined as 104%. Also, in assay [6], the inhibition worked out at 16%.
For `Nc1cc(Br)cc2c(=O)cc(C(=O)O)oc12`, the Activity in assay [1] came out at 40%; in assay [2], 4%; in assay [3], 18%. Moreover, in [4], the EC50 stood at 12600 nM. The Emax in assay [5] came to 84%. The inhibition in assay [6] amounted to 17%.
For `O=C(Nc1cccc2c(=O)cc(C(=O)O)oc12)c1ccccc1`, the results for the Activity in assay [1], in assay [2] and in assay [3] were 39%, 3% and 13%, respectively. The EC50 in [4] amounted to 4910 nM. In addition, the Emax in assay [5] turned out to be 107%. Also, the inhibition in assay [6] was 24%.
For the molecule `O=C(O)c1cc(=O)c2cccc(NC(=O)C3CCCCC3)c2o1`, the Activity in assay [2] was 17%; in assay [3] it was 38%. Moreover, the figures for the EC50 in assay [4] and in [10] were 4200 nM and 1200 nM, respectively. Further, the results for the Emax in assay [5] and in assay [9] were 118% and 79%, respectively. In addition, in [6], the inhibition worked out at 16%.
For `CCC(=O)Nc1cccc2c(=O)cc(C(=O)O)oc12`, the Activity came to 30% in [1], 15% in assay [2] and 12% in [3]. Also, the EC50 in assay [4] is 13400 nM. In [5], the Emax worked out at 119%. For the same molecule, in assay [6], the inhibition worked out at 16%.
As for `O=C(Nc1cc(Cl)cc2c(=O)cc(C(=O)O)oc12)c1ccccc1`, the Activity is 20% in assay [2] and 31% in assay [3]. For the same molecule, the EC50 in assay [4] was found to be 430 nM; in [10], 2840 nM. Moreover, the Emax in assay [5] came out at 115%; in assay [9], 65%. For the same molecule, the inhibition in assay [6] turned out to be 23%.
On to `CC(=O)Nc1cccc2c(=O)cc(C(=O)O)oc12`, for which the Activity in assay [1] was 31%; in [2] it was 1%; in [3], 3%. Besides, in assay [4], the EC50 stood at 24100 nM. In assay [5], the Emax came out at 91%.
For `Cc1cccc(C(=O)Nc2cc(Cl)cc3c(=O)cc(C(=O)O)oc23)c1`, the figures for the Activity in assay [2] and in [3] were 4% and 31%, respectively. Further, the EC50 worked out at 1220 nM in assay [4] and 2100 nM in assay [10]. Moreover, the Emax in assay [5] was found to be 102%; in assay [9], 92%. Further, the inhibition in assay [6] was determined as 40%.
As for `O=C(Nc1cccc2c(=O)cc(C(=O)O)oc12)c1ccc(C(F)(F)F)cc1`, the values for the Activity in [1], in assay [2] and in assay [3] were 38%, 1% and 23%, respectively. The EC50 in assay [4] amounted to 15500 nM. The Emax in assay [5] was 81%. Also, the inhibition in assay [6] turned out to be 5%.
Regarding `CCOC(=O)c1cc(=O)c2cc(F)cc(NC(=O)c3ccc(OC)cc3)c2o1`, the Activity in assay [1] is 1%; in assay [2], -1%; in assay [3] it was 7%. For the same molecule, the EC50 in [4] was determined as 112 nM. The Emax in assay [5] amounted to 80%. The inhibition in assay [6] stood at 26%.
Take `O=C(Nc1cc(Cl)cc2c(=O)cc(C(=O)O)oc12)c1ccc([N+](=O)[O-])cc1`: the values for the Activity in assay [2] and in assay [3] were 8% and 18%, respectively. Also, the values for the EC50 in assay [4] and in assay [10] were 1710 nM and 3140 nM, respectively. In addition, the Emax in assay [5] is 130%; in assay [9], 115%. Moreover, the inhibition in assay [6] was determined as 14%.
